Reference: PMC2217202 (The Journal of General Physiology, 2000)
Like-named read-outs stand apart in the source and are kept apart here.

Experiments:
[1] = target: T1, AE1 (band 3) protein in human red blood cells (Homo sapiens, UniProt P02730); assay: Inhibition of 36Cl exchange flux at 0°C after short exposure to WW781; format: cell-based; conditions: for rate constant for 36Cl exchange, k: 0°C (control 0.0507); for IC50: read-out: K 1W, 0°C
T1 sequence (P02730 1-911): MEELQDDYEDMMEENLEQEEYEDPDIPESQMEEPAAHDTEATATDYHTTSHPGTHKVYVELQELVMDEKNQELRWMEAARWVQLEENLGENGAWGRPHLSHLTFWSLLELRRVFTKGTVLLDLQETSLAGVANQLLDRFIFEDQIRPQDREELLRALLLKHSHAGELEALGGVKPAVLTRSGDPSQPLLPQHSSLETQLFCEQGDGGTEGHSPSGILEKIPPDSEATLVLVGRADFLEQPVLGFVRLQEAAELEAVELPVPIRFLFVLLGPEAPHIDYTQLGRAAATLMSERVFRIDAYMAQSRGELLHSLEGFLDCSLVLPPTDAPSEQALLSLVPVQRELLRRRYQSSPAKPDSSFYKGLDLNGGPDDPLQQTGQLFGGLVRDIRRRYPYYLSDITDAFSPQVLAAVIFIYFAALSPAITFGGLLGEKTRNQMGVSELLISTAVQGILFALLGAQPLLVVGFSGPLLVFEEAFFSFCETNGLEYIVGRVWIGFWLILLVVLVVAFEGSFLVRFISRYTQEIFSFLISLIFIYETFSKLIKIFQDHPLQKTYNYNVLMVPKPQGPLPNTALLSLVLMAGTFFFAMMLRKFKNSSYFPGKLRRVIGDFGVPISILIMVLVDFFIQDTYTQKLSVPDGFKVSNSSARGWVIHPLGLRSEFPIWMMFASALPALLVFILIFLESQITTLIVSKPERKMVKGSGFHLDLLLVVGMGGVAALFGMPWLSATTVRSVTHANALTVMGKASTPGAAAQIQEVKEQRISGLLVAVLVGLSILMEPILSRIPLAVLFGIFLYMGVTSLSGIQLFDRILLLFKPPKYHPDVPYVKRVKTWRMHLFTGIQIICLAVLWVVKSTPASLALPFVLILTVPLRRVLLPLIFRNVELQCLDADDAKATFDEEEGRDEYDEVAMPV
In short: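 Human RBCs loaded with 36Cl (10 min, 0°C) without pretreatment, resuspended in ice-cold medium with test compound (0.25-1.5 µM, 1% ethanol); nystatin equalized Cl− for non-150 mM media, citrate-sucrose replacing Cl−. Rapid-filtration samples were taken mostly before 30 s, never after 45 s. k was the slope of ln(P∞−Pt) versus time. Dissociation constants came from nonlinear least-squares single-site fits and Dixon plots.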

[2] = target: T1, AE1 (band 3) protein in human red blood cells; assay: Inhibition of 36Cl exchange flux at 0°C after equilibration with WW781; format: cell-based; conditions: for IC50: read-out: K eqW, 0°C, mean ± SEM
In short: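 Washed human RBCs (150 mM KCl, 20 mM HEPES, 24 mM sucrose, pH 6.9) at 0.25% hematocrit, internal Cl− set by nystatin, pretreated ≥2 min with test compound (1% ethanol), loaded with 36Cl (2-10 µCi/ml, 10 min, 0°C), then efflux into ice-cold medium with the same compound level. In 2 mM Cl− medium, no pretreatment and sampling began ≥4 min. Fit to single-site inhibition.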

AE1 [3] = format: cell-based, human; conditions: at saturating concentrations of WW781, 150 mM Cl− inside and outside
AE1 [4] = conditions: cells with 150 mM Cl− inside and outside; ref Raha et al. 1993; cited from earlier work
[5] = test system: net Cl^− permeability, PCl; conditions: ref Freedman and Novak 1983; cited from earlier work
AE1 [6] = conditions: ref Knauf et al. 1995; cited from earlier work

## CCCCN1C(=O)C(C=CC=CC=C2C(=O)N(c3ccc(S(=O)(=O)O)cc3)N=C2C)C(=O)N(CCCC)C1=O [WW781, [3-methyl-1-p-sulfophenyl-5-pyrazolone-(4)]-[1,3-dibutylbarbituric acid]-pentamethine oxonol]
[1]; 0.25 μM WW781, 150 mM Cl− medium
  rate constant for 36Cl exchange, k: 0.0389 s⁻¹
[1]; 0.5 μM WW781, 150 mM Cl− medium
  rate constant for 36Cl exchange, k: 0.0316 s⁻¹
[1]; 1 μM WW781, 150 mM Cl− medium
  rate constant for 36Cl exchange, k: 0.0274 s⁻¹
[1]; 1.5 μM WW781, 150 mM Cl− medium
  rate constant for 36Cl exchange, k: 0.0203 s⁻¹
[1]; initial binding
  K 1W,ECl/K 1W,E: 0.73 − 0.74
  K 1W,Ei/K 1W,Eo: 14.
[1]; [Cli = o] 20 mM, nystatin-treated cells
  IC50: 900 ± 210 nM
[1]; [Cli = o] 150 mM, mean ± SEM
  IC50: 590 ± 50 nM
[1]; [Cli = o] 600 mM, nystatin-treated cells, mean ± SEM
  IC50: 540 ± 100 nM
[1]; [Cli] = 150, [Clo] = 2 mM, mean ± SEM
  IC50: 140 ± 10 nM
[2]
  K 2/1W,ECl/K 2/1W,E: 0.12 − 0.15
[2]; Cl−-loaded forms
  K 2/1W,ECl: 1.8 − 2.2
[2]; Ei form
  K 2/1W,Ei: ≤34.
[2]; Eo form of AE1, from K 2/1W,Eo
  free energy difference ΔG^0 between complex 2 and complex 1: -1.82 kcal/mol
[2]; [Cli = o] 5 mM
  K 1W/K eqW: 15.5
[2]; [Cli = o] 150 mM
  K 1W/K eqW: 9.0
  IC50: 66 ± 12 nM
[2]; [Cli = o] 600 mM
  K 1W/K eqW: 3.8
  IC50: 143 ± 29 nM
[2]; [Cli] = 150, [Clo] = 2 mM
  K 1W/K eqW: 25.2
  IC50: 5.5 ± 0.3 nM
[2]; best-fit straight line, [Cli] = [Clo] (Fig. 10)
  slope of K eqW as a function of [Cl−]: 0.00016 ± 0.00004 μM/mM
[2]; both initial binding and equilibrium association
  preference for the Eo form of AE1 as compared with the Ei form: > 10 fold
[2]; equilibrium binding
  K eqW,Ei/K eqW,Eo: ≥12.
[2]; read-out: K eqW,EIi, mean ± SEM of two experiments
  Ki: 280 ± 70 nM
[2]; read-out: K eqW,Ei (minimum value), range over both estimates of K eqW,E
  Ki: 33 to 46 nM
AE1 [3]
  half-time for formation of complex 2: 33 s
AE1 [4]
  k W-AE1,W•AE1 (backward rate constant, complex 2 to complex 1): 0.15 min⁻¹
  k W•AE1,W-AE1 (forward rate constant for formation of complex 2): ~1.1 min⁻¹
[5]
  effect on net Cl− permeability, PCl: increase

## CCCCN1C(=O)C(=CC=CC=CC2C(=O)N(CCCC)C(=O)N(CCCC)C2=O)C(=O)N(CCCC)C1=O [diBA(5)C4, bis-(1,3-dibutylbarbituric acid)-pentamethine oxonol]
AE1 [6]
  inhibition of the transport system: most potent known inhibitor
